In the library only some 1.5% were active in any assay of this set; here they are far more common.
Hsp70 activator: Hsp70 transcriptional activators, primary screen, cell-based, HeLa, Hsp70 promoter luciferase, luminescence, 10 µM; 200,000 tested, 0.04% active; activation, % at 10 µM; AID 1203, 2008; HeLa Hsp70 promoter luciferase reporter; scaled: vehicle 0, proteasome-inhibitor control 100%;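 active = activation above the mean across all tested compounds plus 3 SD, cutoff set per campaign, cut at about 5.5% in these data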;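 also: 100% = MG132 at 30 µM as the positive control and 0% = DMSO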
PP5 primary: PP5 phosphatase inhibitors, primary screen, biochemical, fluorescence; Serine/threonine-protein phosphatase 5 (Homo sapiens), P53041; purified PP5c, OMFP substrate fluorescence; inhibition, % at 6.7 µM; 320,000 tested, 0.18% active; AID 1987, 2009;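 active = inhibition above the campaign's mean inhibition across all tested compounds plus 3 SD, cut at about 9.5% in these data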;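 also: 0% = DMSO only and 100% = 100 µM cantharidin control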
p97 inhibitor: inhibitors of human p97 ATPase, primary screen, biochemical | Transitional endoplasmic reticulum ATPase (Homo sapiens), P55072 | recombinant p97 ATPase, Kinase-Glo ATP luminescence, 3 h | inhibition, % at 8 µM | 220,000 tested, 0.42% active | AID 1481, 2009; in the data active = inhibition above about 15%;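 also: 0% = DMSO vehicle and 100% = wells lacking enzyme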
RBBP9 inhibitor: human RBBP9 inhibitors, primary screen, biochemical, fluorescence polarization, FP-Rh probe, HTS | Serine hydrolase RBBP9 (Homo sapiens), O75884 | 220,000 tested, 0.2% active | recombinant RBBP9 | inhibition, % at 7.94 µM | AID 1515, 2009;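 active = inhibition above the campaign mean of all tested compounds plus 3 SD, cut at about 14% in these data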;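 also: plate controls were DMSO wells with RBBP9 for no effect and wells lacking RBBP9 protein for full effect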
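System: RBBP9 protein | Quantity: 2.5 µM RBBP9 dispensing solution, before mixing | Reagent: FP-Rh probe, 375 nM dispensing solution | Timing: Enzyme-compound preincubation 30 min, then probe labeling 45 min, 25 °C | Measured by: Fluorescence polarization | Read-out: % inhibition | Replication: One well per compound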
PP1 inh: PP1-alpha phosphatase inhibitors, primary screen, counter-screen for PP5 inhibitor project, biochemical, fluorescence, OMFP substrate, single point. Serine/threonine-protein phosphatase PP1-alpha catalytic subunit (Homo sapiens), P62136. 320,000 tested, 0.9% active. purified PP1alpha. inhibition, % at 6.7 µM;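 active = inhibition above the mean inhibition of all tested compounds plus 3 SD, computed separately for each screening campaign, cut at about 15% in these data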
PKD1 kinase inh: inhibitors of human PKD1 kinase, biochemical, fluorescence polarization; inhibition, % (test concentration not listed); PKD1 kinase fluorescence polarization assay; Serine/threonine-protein kinase D1 (Homo sapiens), Q15139; AID 797, 2007; 200,000 tested, 0.056% active; in the data active = inhibition above about 50%
Target sequence (Q15139 whole entry, looked up): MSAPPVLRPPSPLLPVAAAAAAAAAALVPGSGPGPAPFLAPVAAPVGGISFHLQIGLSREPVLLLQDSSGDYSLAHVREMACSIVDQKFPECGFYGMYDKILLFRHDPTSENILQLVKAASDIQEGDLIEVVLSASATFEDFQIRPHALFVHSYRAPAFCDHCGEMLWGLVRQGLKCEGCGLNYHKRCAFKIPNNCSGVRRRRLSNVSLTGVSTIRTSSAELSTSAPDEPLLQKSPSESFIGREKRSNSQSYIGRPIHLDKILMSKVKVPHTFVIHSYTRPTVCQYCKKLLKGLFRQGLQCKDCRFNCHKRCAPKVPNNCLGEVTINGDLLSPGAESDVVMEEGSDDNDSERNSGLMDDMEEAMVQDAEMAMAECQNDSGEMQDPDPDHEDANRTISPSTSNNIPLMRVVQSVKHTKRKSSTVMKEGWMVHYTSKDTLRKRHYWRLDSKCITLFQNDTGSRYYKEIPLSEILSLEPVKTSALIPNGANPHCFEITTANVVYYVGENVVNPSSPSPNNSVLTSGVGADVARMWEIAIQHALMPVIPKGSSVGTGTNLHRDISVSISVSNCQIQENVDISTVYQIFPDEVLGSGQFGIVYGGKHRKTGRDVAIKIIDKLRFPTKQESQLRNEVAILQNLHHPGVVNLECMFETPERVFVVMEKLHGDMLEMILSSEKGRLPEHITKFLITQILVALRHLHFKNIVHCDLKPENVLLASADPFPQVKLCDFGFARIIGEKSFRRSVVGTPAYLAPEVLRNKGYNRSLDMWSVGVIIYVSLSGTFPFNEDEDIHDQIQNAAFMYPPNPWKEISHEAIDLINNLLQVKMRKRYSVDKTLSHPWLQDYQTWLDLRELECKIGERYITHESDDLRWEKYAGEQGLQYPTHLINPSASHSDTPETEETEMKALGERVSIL
p97 confirm: p97 ATPase inhibitors, retest, confirmation, biochemical; inhibition, % at 8 µM; recombinant p97 ATPase, Kinase-Glo ATP luminescence; AID 1517, 2009; shares compounds with p97 inhibitor; 760 tested, 44% active;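 active = percent inhibition of p97 ATPase above a set limit, the primary screen's mean plus 3 SD, cut at about 15% in these data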;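 also: 0% = DMSO wells and 100% = wells lacking p97 protein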
RBBP9 confirm: human RBBP9 inhibitors, retest, confirmation, biochemical, fluorescence polarization, FP-Rh probe, triplicate; shares compounds with RBBP9 inhibitor; recombinant RBBP9; inhibition, % at 7.94 µM; 410 tested, 36% active; AID 1537, 2009;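 active = inhibition above the hit cutoff derived for the primary screen, cut at about 15% in these data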;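 also: 0% = RBBP9 with DMSO and 100% = wells lacking RBBP9 protein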
PP5 inh confirm: PP5 phosphatase inhibitors, confirmation, biochemical, fluorescence, human; shares compounds with PP5 primary; Purified PP5, fluorogenic phosphatase substrate; inhibition, % at 6.7 µM; 460 tested, 22% active; AID 2331, 2010; in the data active = inhibition above about 9.5%
PP1 inh counter: PP1 phosphatase inhibitors, counter-screen for PP5 inhibitor project, biochemical, fluorescence, triplicate. shares compounds with PP5 primary. PP1 enzyme, fluorescent phosphatase substrate. inhibition, % at 6.7 µM. 460 tested, 4% active; in the data active = inhibition above about 16%
PP1 inh confirm: PP1 phosphatase inhibitors, confirmation, biochemical, fluorescence, OMFP substrate, triplicate | shares compounds with PP1 inh | purified PP1alpha | inhibition, % at 6.7 µM | 1,900 tested, 52% active;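 active = mean PP1 inhibition above a set limit taken from the earlier primary screen, cut at about 15% in these data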
PP5 counter: PP5 phosphatase inhibition by PP1 hits, confirmation, counter-screen for PP1 inhibitor project, biochemical, fluorescence, triplicate; 1,900 tested, 4% active; purified PP5c, OMFP fluorescence; inhibition, % at 6.7 µM; shares compounds with PP1 inh;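 active = mean PP5 inhibition over triplicate wells above about 9.5% taken from the earlier PP1 screen, limit read from the data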
* = called active by the depositor; · = no result given; ! = not confirmed by another sample.

SMILES	Hsp70 activator	PP5 primary	p97 inhibitor	RBBP9 inhibitor	PP1 inh	PKD1 kinase inh	PP1 inh confirm	PP5 counter	others
CN(C)[C@@H]1C(=O)C(C(N)=O)=C(O)[C@@]2(O)C(=O)C3=C(O)c4c(O)cccc4[C@@](C)(O)C3[C@H](O)C12 (stereo not given in full)	·	1	·	·	20*	·	14	12*!
CCCCOC(=O)c1ccc(NC(=O)c2c(O)[nH]c(=O)[nH]c2=O)cc1	·	-1	·	·	9	·	·	·
CSCCC(N=Cc1c(O)n(-c2ccc(Br)cc2)c(=O)[nH]c1=O)C(=O)OC(C)(C)C (stereo not given)	0	2	4	0	0	6	·	·
COc1ccc(CNC(=O)/C=C/c2ccc3[nH]cc(CCN(C)C)c3c2)cc1	·	1	·	·	-1	·	·	·
CN(C)[C@@H]1C(=O)C(C(N)=O)=C(O)[C@@]2(O)C(=O)C3=C(O)c4c(O)ccc(Cl)c4[C@@](C)(O)C3C[C@@H]12 (stereo not given in full)	0	·	10	8	·	-7	·	·
O=C1CC(c2ccccc2)CN1 (stereo not given)	·	-1	1	-8	-2	·	·	·
Cc1oc(-c2ccccc2Cl)nc1CN1C(=O)CN=C(c2ccccc2)c2ccccc21	0	3	-5	-7	5	-11	·	·
CCOC(=O)c1cccc(NC(=O)c2c(O)[nH]c(=O)[nH]c2=O)c1	·	2	·	·	19*	·	12	-2
COC1C(OC(=O)c2ccc(C)[nH]2)C(O)C(Oc2ccc3c(O)c(NC(=O)c4ccc(O)c(CC=C(C)C)c4)c(=O)oc3c2Cl)OC1(C)C (stereo not given)	·	6	5	-5	24*	·	17*	4
COC(=O)C(=O)N1CC2(C)CNCC(C)(C1)C2=O	0	1	5	0	-3	4	·	·
O=C(O)C1C2CCC(O2)C1C(=O)Nc1ccc(F)c(F)c1 (stereo not given)	·	74*	·	·	68*	·	13	22*
O=c1[nH]c(=O)n(CCC2=CCCCC2)c(O)c1/C=N/Nc1ccccc1	0	2	6	1	10	2	·	·
Clc1ccc(CCC(Cn2ccnc2)Sc2c(Cl)cccc2Cl)cc1 (stereo not given)	·	5	·	·	34*	·	28*	-3
CCCCC(=O)N/N=C/c1c(O)n(-c2cccc3ccccc23)c(=O)[nH]c1=O	·	2	5	-7	13	·	·	·
CCC/C=N/O	·	0	·	·	1	·	·	·
O=C1CN=C(c2ccccc2)c2ccccc2N1Cc1ccc(C(F)(F)F)cc1	0	13*	-3	3	-1	-24	·	·	PP5 inh confirm=-1;PP1 inh counter=0
COC(=O)C1=C(c2ccc(S(C)(=O)=O)cc2)C[C@@H]2CC[C@H]1N2C(=O)NC1CCCCC1	·	-1	·	·	5	·	·	·
OC1/C(=C/c2ccccc2F)N2CCC1CC2 (stereo not given)	0	-3	3	5	-2	-9	·	·
CC(=O)c1ccccc1NC(=O)C1C2CCC(O2)C1C(=O)O (stereo not given)	0	71*	6	-1	72*	-6	33*	39*
c1cncc(CNC2CCCC2)c1	0	0	7	-4	0	-2	·	·
C/C=C(\C)C(=O)OC1C(C)=C2C(C1OC(=O)CCCCC)C(C)(OC(C)=O)CC(OC(=O)CCC)C1(O)C2OC(=O)C1(C)O (stereo not given)	·	11*	·	·	6	·	·	·	PP5 inh confirm=11*;PP1 inh counter=11
CCOC(=O)c1ccc(NC(=O)C2C3C=CC(O3)C2C(=O)O)cc1 (stereo not given)	0	28*	3	7	8	-10	·	·	PP5 inh confirm=-3;PP1 inh counter=2
O=c1[nH]c(=O)n(CCC2=CCCCC2)c(O)c1/C=N/Nc1cccc2ccccc12	·	0	3	2	21*	·	18*	2
Cc1ncc(CNC(=O)N(CCCl)N=O)c(N)n1	·	2	·	·	2	·	·	·
CCN(CC)C(=O)c1ccc2c(c1)C1C(Cl)C(Sc3ccccc3[N+](=O)[O-])CC1C(C(=O)O)N2 (stereo not given)	·	1	-3	28*	19*	·	2	2	RBBP9 confirm=11
SMILES	Hsp70 activator	PP5 primary	p97 inhibitor	RBBP9 inhibitor	PP1 inh	PKD1 kinase inh	PP1 inh confirm	PP5 counter	others
NS(=O)(=O)c1ccc(N=Nc2c(O)[nH]c(=S)[nH]c2=O)cc1	·	2	8	4	-4	·	·	·
O=c1[nH]c(=S)[nH]c(O)c1N=Nc1cc(S(=O)(=O)Nc2ccc(Cl)cc2)ccc1Cl	·	2	·	·	21*	·	25*	2
O=C(c1cc(C(=O)NCc2ccccc2)c(=O)n(Cc2ccccc2)c1)c1cc(Cl)ccc1O	0	3	2	-7	18*	-13	16*	1
CCCC(C)C1(CC)C(=O)NC(=Nc2ccc(OC)cc2)NC1=O (stereo not given)	1	0	2	1	1	3	·	·
O=C1NC(=O)N(Cc2ccc(F)cc2)C(=O)/C1=C\C=C\c1ccco1	·	0	2	-10	21*	·	23*	-1
CC(C)C(=O)Nc1ccc(N2CCN(C)CC2)c(F)c1	0	1	-2	-1	-1	-7	·	·
Cc1ccccc1N1C(=O)/C(=C/c2ccco2)C(=O)NC1=S	·	4	·	·	69*	·	35*	2
Clc1ccc(C(Cn2ccnc2)OCc2csc3c(Cl)cccc23)c(Cl)c1 (stereo not given)	·	2	·	·	32*	·	29*	-1
Cc1[nH]n(-c2ccccc2)c(=O)c1C(c1ccc([N+](=O)[O-])cc1)c1c(C)[nH]n(-c2ccccc2)c1=O	0	9.9*	40*	-2	-1	11	·	·	p97 confirm=8;PP5 inh confirm=16*;PP1 inh counter=9
CN(C)C(=O)Oc1cccc(OCc2n(C)c3ccccc3[n+]2C)c1	0	-3	-2	-4	-1	-6	·	·
CC1CC(NC(=O)C2C3CCC(O3)C2C(=O)O)CC(C)(C)C1 (stereo not given)	0	79*	-1	-1	80*	6	30*	48*

Compound activity as filed in PubChem.
